Tests used:
Spike glycoprotein = Spike glycoprotein (Severe acute respiratory syndrome coronavirus 2, UniProt P0DTC2); test: Binding affinity to SARS-CoV-2 Spike trimer protein by SPR analysis
Method in brief: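 Compound photo-crosslinked onto the chip; recombinant S-trimer injected at a series of concentrations in PBST (0.1% Tween 20, pH 7.4). Run at 4 °C, 600 s association, 360 s dissociation, 0.5 µL/s flow. Chip regenerated with glycine-HCl pH 2.0; KD from the SPR signals.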

[1] = Cytotoxicity against human HEK293T cells overexpressing human ACE2 assessed as inhibition of cell growth incubated for 48 hrs by MTT assay; format: toxicity, cell-based, HEK-293T
Method in brief: (§1)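 Monolayers of 293T-ACE2 or Vero E6 cells in DMEM with 10% FBS were PBS-rinsed and exposed to compounds for 48 h. MTT 0.5 mg/mL was then added for 4 h at 37 °C, formazan dissolved in DMSO, and absorbance read at 570 nm.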

SARS-CoV-2 [2] = test: Antiviral activity against SARS-CoV-2 Wuhan-HU-1 infected African green monkey Vero E6 cells preincubated for 1 hrs followed by incubation with virus 1 hr and measured after 24 hrs by fluorescence assay; format: functional, organism-based; conditions: Severe acute respiratory syndrome coronavirus 2, Wuhan-HU-1, Vero C1008
[3] = Cytotoxicity against African green monkey Vero E6 cells assessed as inhibition of cell growth incubated for 48 hrs by MTT assay; format: toxicity, cell-based, Vero C1008; conditions: chlorocebus sabaeus; method in brief: as §1
[4] = Selectivity index, ratio of CC50 for cytotoxicity against African green monkey Vero E6 cells to EC50 for antiviral activity against SARS-CoV-2 Wuhan-Hu-1 infected African green monkey Vero E6 cells; format: toxicity, cell-based, Vero C1008; conditions: read-out: Ratio CC50/EC50
SARS-CoV-2 [5] = test: Antiviral activity against SARS-CoV-2 Wuhan-HU-1 infected African green monkey Vero E6 cells assessed as reduction in N-protein expression at 0.55 to 15 uM by indirect immunofluorescence assay; format: functional, organism-based; conditions: Severe acute respiratory syndrome coronavirus 2, dose 0.55-15 µM, DDE = dose-dependent effect
SARS-CoV-2 [6] = test: Antiviral activity against pseudovirus SARS-CoV-2 spike protein expressed in human HEK293T cells assessed as inhibition of spike protein S2 subunit mediated membrane fusion in African green monkey Vero E6 cells at 2.5 to 20 uM incubated for 0.5 hr and measured after 24 hrs by inverted fluorescence microscopy; format: functional, organism-based; conditions: Severe acute respiratory syndrome coronavirus 2, dose 2.5-20 µM, time 24.5 hrs, DDE = dose-dependent effect
Method in brief: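 Effector HEK-293T cells were transfected with GFP/SARS-CoV-2 S plasmid, or an EGFP-only vector as control. They were treated with or without graded compound for 30 min, then overlaid on Vero-E6 target cells seeded 6 h before. After 24 h, three random fields were imaged by inverted fluorescence microscopy.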

Q: Which Kd (Spike glycoprotein) does the source give for `COc1cccc(OC)c1NC(=O)[C@]12CC[C@@H](C)[C@H](C)[C@H]1C1=CC[C@@H]3[C@@]4(C)CC[C@H](O[C@@H]5O[C@H](CO)[C@@H](O[C@@H]6O[C@@H](C)[C@H](O)[C@@H](O)[C@H]6O)[C@H](O)[C@H]5O[C@@H]5O[C@@H](C)[C@H](O)[C@@H](O)[C@H]5O)C(C)(C)[C@@H]4CC[C@@]3(C)[C@]1(C)CC2` here?
A: The Kd was 0.78 µM.

Q: What about the CC50 at 48 h [1] of the same molecule?
A: Its CC50 at 48 h is over 100 µM.

Q: What about the EC50 (SARS-CoV-2 [2]) of the same molecule?
A: The EC50 was 2.05 µM.

Q: What about the CC50 at 48 h [3] of the same molecule?
A: Its CC50 at 48 h is over 100 µM.

Q: And the selectivity ratio [4]?
A: Its selectivity ratio is over 48.8.

Q: What about the Activity (SARS-CoV-2 [5]) of the same molecule?
A: The Activity was “Dde”.

Q: What about the inhibition (SARS-CoV-2 [6]) of the same molecule?
A: Its inhibition is “Dde”.

Q: For `C[C@H]1[C@H](C)CC[C@]2(C(=O)NCc3ccccc3)CC[C@]3(C)C(=CC[C@@H]4[C@@]5(C)CC[C@H](O[C@@H]6O[C@H](CO)[C@@H](O[C@@H]7O[C@@H](C)[C@H](O)[C@@H](O)[C@H]7O)[C@H](O)[C@H]6O[C@@H]6O[C@@H](C)[C@H](O)[C@@H](O)[C@H]6O)C(C)(C)[C@@H]5CC[C@]43C)[C@H]12`, which CC50 at 48 h [1] is on record?
A: The CC50 at 48 h was over 100 µM.

Q: With `COc1ccccc1NC(=O)[C@]12CC[C@@H](C)[C@H](C)[C@H]1C1=CC[C@@H]3[C@@]4(C)CC[C@H](O[C@@H]5O[C@H](CO)[C@@H](O[C@@H]6O[C@@H](C)[C@H](O)[C@@H](O)[C@H]6O)[C@H](O)[C@H]5O[C@@H]5O[C@@H](C)[C@H](O)[C@@H](O)[C@H]5O)C(C)(C)[C@@H]4CC[C@@]3(C)[C@]1(C)CC2` as the molecule, how does the Kd (Spike glycoprotein) read?
A: The Kd was 13.9 µM.

Q: And the CC50 at 48 h [1]?
A: Its CC50 at 48 h is 43.3 µM.

Q: And the EC50 (SARS-CoV-2 [2])?
A: Its EC50 is 2.38 µM.

Q: And the CC50 at 48 h [3]?
A: Its CC50 at 48 h is over 100 µM.

Q: And the selectivity ratio [4]?
A: Its selectivity ratio is over 42.

Q: Which CC50 at 48 h [1] does the source give for `COc1ccc(CNC(=O)[C@]23CC[C@@H](C)[C@H](C)[C@H]2C2=CC[C@@H]4[C@@]5(C)CC[C@H](O[C@@H]6O[C@H](CO)[C@@H](O[C@@H]7O[C@@H](C)[C@H](O)[C@@H](O)[C@H]7O)[C@H](O)[C@H]6O[C@@H]6O[C@@H](C)[C@H](O)[C@@H](O)[C@H]6O)C(C)(C)[C@@H]5CC[C@@]4(C)[C@]2(C)CC3)cc1` here?
A: Its CC50 at 48 h is over 100 µM.

From ChEMBL document CHEMBL5113397, “Identification, optimization, and biological evaluation of 3-O-β-chacotriosyl ursolic acid derivatives as novel SARS-CoV-2 entry inhibitors by targeting the prefusion state of spike protein” (Eur J Med Chem, 2022)
